Experimental data from ChEMBL document CHEMBL4004857, “Synthesis and biological evaluation of novel pyrazolic chalcone derivatives as novel hepatocellular carcinoma therapeutics” (Eur J Med Chem, 2017).
Activity calls are given as the source filed them. No cut-off for these calls is given here.

Tests used:
MCF7 = assay: Cytotoxicity against human MCF7 cells assessed as growth inhibition after 72 hrs by SRB assay; type: functional, cell-based; details: MCF7, 72 h
Outline: (§1)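 Cells seeded at 2000–3000 per well and grown 24 h at 37C, then treated in triplicate with compounds dissolved in DMSO over a 40–0.3 range for 72 h. Cells were fixed with 10% TCA for 1 h, stained with 0.4% SRB in 1% acetic acid, washed with 1% acetic acid and air-dried. Bound dye was solubilized in 10 mM Tris base and read at 515 nm. % inhibition and IC50 were calculated against DMSO-only controls.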

Homo sapiens = organism: Homo sapiens; assay: Inhibition of tubulin polymerization (unknown origin)
HCT-116 = assay: Cytotoxicity against human HCT116 cells assessed as growth inhibition after 72 hrs by SRB assay; type: functional, cell-based; details: HCT-116, 72 h; outline: as §1
Huh-7 [1] = assay: Cytotoxicity against human HuH7 cells assessed as growth inhibition after 72 hrs by SRB assay; type: functional, cell-based; details: Huh-7, 72 h; outline: as §1
SNU-475 [2] = assay: Induction of apoptosis in human SNU475 cells assessed as PARP cleavage at cytotoxic IC100 measured after 24 hrs by Western blot method; type: functional, cell-based
SNU-475 [3] = assay: Induction of apoptosis in human SNU475 cells assessed as condensed nuclei at cytotoxic IC100 measured after 72 hrs by light microscopic method; type: functional, cell-based
MCF-12A = assay: Cytotoxicity against human MCF12A cells assessed as growth inhibition after 72 hrs by SRB assay; type: cell-based; outline: as §1
Huh-7 [4] = assay: Growth inhibition of human HuH7 cells at cytotoxic IC100 measured every 10 mins for first 24 hrs and every 30 mins for remaining 48 hrs by RT-CES analysis; type: functional, cell-based
HepG2 [5] = assay: Induction of apoptosis in human HepG2 cells assessed as condensed nuclei at cytotoxic IC100 measured after 48 hrs by DAPI/Annexin-V-Fluos staining based fluorescent microscopic method; type: functional, cell-based
Outline: (§2)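 Cells on coverslips were treated after 24 h in culture and stained 48 h later with Annexin-V-Fluos plus DAPI nuclear stain. Cells were then examined by fluorescence microscopy for Annexin V-positive cells with condensed nuclei.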

HepG2 [6] = assay: Induction of apoptosis in human HepG2 cells assessed as condensed nuclei at cytotoxic IC100 measured after 72 hrs by light microscopic method; type: functional, cell-based
SNU-475 [7] = assay: Induction of apoptosis in human SNU475 cells assessed as condensed nuclei at cytotoxic IC100 measured after 48 hrs by DAPI/Annexin-V-Fluos staining based fluorescent microscopic method; type: functional, cell-based; outline: as §2
HepG2 [8] = assay: Induction of apoptosis in human HepG2 cells assessed as PARP cleavage at cytotoxic IC100 measured after 24 hrs by Western blot method; type: functional, cell-based
MRC5 = assay: Cytotoxicity against human MRC5 cells assessed as growth inhibition after 72 hrs by SRB assay; type: cell-based; details: mrc5; outline: as §1
SNU-475 [9] = assay: Cytotoxicity against human SNU475 cells assessed as growth inhibition after 72 hrs by SRB assay; type: functional, cell-based; details: SNU-475, 72 h; outline: as §1
SNU-475 [10] = assay: Growth inhibition of human SNU475 cells at cytotoxic IC100 measured every 10 mins for first 24 hrs and every 30 mins for remaining 48 hrs by RT-CES analysis; type: functional, cell-based
HepG2 [11] = assay: Growth inhibition of human HepG2 cells at cytotoxic IC100 measured every 10 mins for first 24 hrs and every 30 mins for remaining 48 hrs by RT-CES analysis; type: functional, cell-based
HepG2 [12] = assay: Cytotoxicity against human HepG2 cells assessed as growth inhibition after 72 hrs by SRB assay; type: functional, cell-based; details: HepG2, 72 h; outline: as §1
Mahlavu [13] = assay: Cytotoxicity against human Mahlavu cells assessed as growth inhibition after 72 hrs by SRB assay; type: functional, cell-based; outline: as §1
Mahlavu [14] = assay: Growth inhibition of human Mahlavu cells at cytotoxic IC100 measured every 10 mins for first 24 hrs and every 30 mins for remaining 48 hrs by RT-CES analysis; type: functional, cell-based

Row | SMILES | IC50 (MCF7) [µM] | inhibition (Homo sapiens) | IC50 (HCT-116) [µM] | IC50 (Huh-7 [1]) [µM] | also measured
1 | O=C(/C=C/c1cn(-c2ccccc2)nc1-c1ccsc1)c1ccc2c(c1)OCO2 | 5.3 | inactive | 12.2 | 22.6 | 
2 | Nc1nc(Cl)nc2c1ncn2[C@H]1C[C@H](O)[C@@H](CO)O1 [CLADRIBINE] | 2 |  | 0.3 | 1.8 | 
3 | O=C(/C=C/c1cn(-c2ccccc2)nc1-c1cccnc1)c1ccc2c(c1)OCO2 | 5.6 | inactive | 1.8 | 6.7 | 
4 | O=C(/C=C/c1cn(-c2ccccc2)nc1-c1ccncc1)c1ccsc1 | 1.5 | inactive | 1.1 | 2.2 | 
5 | O=C(/C=C/c1cn(-c2ccccc2)nc1-c1cccnc1)c1cc[nH]c1 | 6.9 | inactive | 7.4 | 3.3 | 
6 | O=C(/C=C/c1cn(-c2ccccc2)nc1-c1ccncc1)c1ccc2c(c1)OCO2 | 0.8 | inactive | 5.3 | 0.4 | 
7 | COc1ccc(C(=O)/C=C/c2cn(-c3ccccc3)nc2-c2ccc3c(c2)OCO3)c(OC)c1OC | 7.4 | inactive | 3.2 | 10.8 | 
8 | COc1ccc(C(=O)/C=C/c2cn(-c3ccccc3)nc2-c2ccncc2)c(OC)c1 | 8.8 | inactive | 4.4 | 4.4 | 
9 | COc1cc(OC)c(C(=O)/C=C/c2cn(-c3ccccc3)nc2-c2ccsc2)c(OC)c1 | 2.7 | inactive | 5.2 | 6.1 | 
10 | O=C(/C=C/c1cn(-c2ccccc2)nc1-c1ccncc1)c1cc[nH]c1 | 13.6 | inactive | 15.7 | 28.8 | 
11 | O=C(/C=C/c1cn(-c2ccccc2)nc1-c1ccc2c(c1)OCO2)c1ccccn1 | 4.1 | inactive | 6.7 | 3.4 | 
12 | COc1ccc(OC)c(C(=O)/C=C/c2cn(-c3ccccc3)nc2-c2ccc3c(c2)OCO3)c1 | 5.8 | inactive | 1.3 | 6.1 | 
13 | COc1cc(OC)c(C(=O)/C=C/c2cn(-c3ccccc3)nc2-c2ccc3c(c2)OCO3)c(OC)c1 | 11.5 | inactive | 10.8 | 6.7 | 
14 | COc1cc(C(=O)/C=C/c2cn(-c3ccccc3)nc2-c2ccsc2)cc(OC)c1OC | 4.9 | inactive | 3.2 | 3.6 | 
15 | O=C(/C=C/c1cn(-c2ccccc2)nc1-c1ccc2c(c1)OCO2)c1cccnc1 | 2.2 | inactive | 3.8 | 3.4 | 
16 | O=C(/C=C/c1cn(-c2ccccc2)nc1-c1ccc2c(c1)OCO2)c1ccsc1 | 4.9 | inactive | 8.9 | 3.2 | 
17 | COc1ccc(C(=O)/C=C/c2cn(-c3ccccc3)nc2-c2cccnc2)c(OC)c1 | 2.3 | inactive | 1.3 | 2.4 | 
18 | O=c1[nH]cc(F)c(=O)[nH]1 [FLUOROURACIL] | 1.4 |  | 18.4 | 21 | 
19 | COc1cc(OC)c(C(=O)/C=C/c2cn(-c3ccccc3)nc2-c2ccncc2)c(OC)c1 | 1.6 | inactive | 0.6 | 2.6 | Activity (SNU-475 [2]): Active; Activity (SNU-475 [3]): Active; IC50 (MCF-12A): 8.2 µM; growth inhibition (GI) (Huh-7 [4]): Active; Activity (HepG2 [5]): Active; Activity (HepG2 [6]): Active; Activity (SNU-475 [7]): Active; Activity (HepG2 [8]): Active; IC50 (MRC5): Non-Toxic; IC50 (SNU-475 [9]): 1.4 µM; growth inhibition (GI) (SNU-475 [10]): Active; growth inhibition (GI) (HepG2 [11]): Active; IC50 (HepG2 [12]): 1.7 µM; IC50 (Mahlavu [13]): 1.1 µM; growth inhibition (GI) (Mahlavu [14]): Active
20 | COc1cc(C(=O)/C=C/c2cn(-c3ccccc3)nc2-c2cccnc2)cc(OC)c1OC | 14.5 | inactive | 8.6 | 1.9 | 
21 | O=C(/C=C/c1cn(-c2ccccc2)nc1-c1ccc2c(c1)OCO2)c1cc[nH]c1 | 9.9 | inactive | 20.3 | 9.2 | 

Row | SMILES | IC50 (MCF7) [µM] | inhibition (Homo sapiens) | IC50 (HCT-116) [µM] | IC50 (Huh-7 [1]) [µM] | also measured
22 | O=C(/C=C/c1cn(-c2ccccc2)nc1-c1ccc2c(c1)OCO2)c1ccccc1 | 11.1 | inactive | 1.16 | 10.5 | 
23 | COc1ccc(OC)c(C(=O)/C=C/c2cn(-c3ccccc3)nc2-c2ccsc2)c1 | 0.4 | inactive | 3.4 | 2.1 | 
24 | O=C(/C=C/c1cn(-c2ccccc2)nc1-c1cccnc1)c1c[nH]c2ccccc12 | 2.6 | inactive | 6.4 | 3.2 | 
25 | COc1ccc(C(=O)/C=C/c2cn(-c3ccccc3)nc2-c2ccc3c(c2)OCO3)cc1OC | 11.7 | inactive | 11.4 | 15.4 | 
26 | COc1ccc(C(=O)/C=C/c2cn(-c3ccccc3)nc2-c2ccncc2)c(OC)c1OC | 3.3 | inactive | 1.3 | 3.7 | 
27 | COc1ccc(C(=O)/C=C/c2cn(-c3ccccc3)nc2-c2ccsc2)c(OC)c1OC | 7.4 | inactive | 5.8 | 4.2 | 
28 | O=C(/C=C/c1cn(-c2ccccc2)nc1-c1cccnc1)c1ccccn1 | 4.2 | inactive | 2.1 | 6.4 | 
29 | COc1ccc(C(=O)/C=C/c2cn(-c3ccccc3)nc2-c2ccsc2)c(OC)c1 | 9 | inactive | 2.2 | 3 | 
30 | COc1ccc(C(=O)/C=C/c2cn(-c3ccccc3)nc2-c2ccncc2)cc1OC | 4.3 | inactive | 1.2 | 2 | 
31 | COc1ccc(C(=O)/C=C/c2cn(-c3ccccc3)nc2-c2ccc3c(c2)OCO3)c(OC)c1 | 14.5 | inactive | 8.6 | 19 | 
32 | O=C(/C=C/c1cn(-c2ccccc2)nc1-c1cccnc1)c1ccsc1 | 0.5 | inactive | 1.3 | 1.7 | 
33 | COc1cc(C(=O)/C=C/c2cn(-c3ccccc3)nc2-c2ccc3c(c2)OCO3)cc(OC)c1OC | 10.9 | inactive | 8.3 | 11.7 | 
34 | COc1ccc(C(=O)/C=C/c2cn(-c3ccccc3)nc2-c2cccnc2)c(OC)c1OC | 1.4 | inactive | 1.1 | 2.3 | 
35 | COc1ccc(C(=O)/C=C/c2cn(-c3ccccc3)nc2-c2ccsc2)cc1OC | 2.8 | inactive | 1.6 | 2.9 | 
36 | O=C(/C=C/c1cn(-c2ccccc2)nc1-c1ccc2c(c1)OCO2)c1ccc2c(c1)OCO2 | 17.5 | inactive | 27.2 | 9.9 | 
37 | COc1ccc(C(=O)/C=C/c2cn(-c3ccccc3)nc2-c2cccnc2)cc1OC | 1.7 | inactive | 4.3 | 3.1 | 
38 | O=C(/C=C/c1cn(-c2ccccc2)nc1-c1ccncc1)c1ccccc1 | 3.4 | inactive | 3.1 | 1.8 | 
39 | O=C(/C=C/c1cn(-c2ccccc2)nc1-c1ccsc1)c1ccccc1 | 1.9 | inactive | 5.1 | 4.7 | 
40 | COc1cc(C(=O)/C=C/c2cn(-c3ccccc3)nc2-c2ccncc2)cc(OC)c1OC | 3.5 | inactive | 0.3 | 3.5 | 
41 | O=C(/C=C/c1cn(-c2ccccc2)nc1-c1cccnc1)c1ccccc1 | 4.1 | inactive | 2 | 2.3 | 
